In ChEMBL document CHEMBL1127616, “Synthesis, structural characterization, and antitumor properties of a novel class of large-ring platinum(II) chelate complexes incorporating the cis-1,4-diaminocyclohexane ligand in a unique locked boat conformation” (J Med Chem, 1994):

Tested on: Mus musculus
Assay: Tested for in vivo weight change against murine P388 leukemia at the dose of 2.3 mg/kg per injection in experiment 2
Format: functional, organism-based
Method in brief: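 Leukemia life-span assays used CD2F1 (Balb/c × DBA/2F1) mice weighing 18–22 g. Cells were inoculated IP on day 0, and compounds in 0.9% saline were given IP, dosed by average cage weight. Weight change is the difference in mean group weight between the last and first treatment days.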

Q: For [Pt(cis-1,4-dach)CL2], which Weight change is on record?
A: The Weight change was -2.2 g.
